Compound activity from PubChem.
CHOP inhibitor: inhibitors of CHOP promoter induction, primary screen, cell-based, unfolded protein response, luciferase reporter; CHO-K1 CHOP-promoter luciferase, tunicamycin-induced, 15-18 h; inhibition, % at 10 µM; hit rate 3.8% among 220,000; AID 2732, 2010;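 active = compounds that reduced the stress-induced luciferase reporter signal by more than about 70% of percent inhibition, limit read from the data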;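 note: 0% = tunicamycin plus vehicle and 100% = wells without tunicamycin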
MPTP block: mitochondrial permeability transition pore inhibitors, primary screen, biochemical, isolated mouse mitochondria, absorbance; Ca2+ swelling absorbance, 30 min; inhibition, % at 10 µM; hit rate 1.4% among 360,000;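 active = inhibition of 50% or more, scaled per plate between neutral and stimulator controls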;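 note: 0% = DMSO wells given calcium and 100% = 1 mM EGTA wells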
UPR XBP1 act: activators of adaptive XBP1 UPR arm, primary screen, cell-based, CHO-XBP1 luciferase reporter, luminescence, uHTS. IRE1-XBP1 UPR activation; percent of tunicamycin response, DMSO as zero. activation, % at 20 µM. hit rate 0.33% among 330,000;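 active = versus positive control, 20 µM dose yields 30% or more activation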;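 note: 100% = tunicamycin at 10 µg/mL and 0% = DMSO only wells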
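assay system = CHO-XBP1 luciferase reporter cells | amount = 1000 cells/well | buffer or medium = F12 plus 10% FBS | compound dosing = single point, 20 µM final compound, 1% DMSO | incubation = 16-18 h cell attachment at 37 °C, then 6 h compound exposure | detection = Steady-Glo luminescence read | controls = tunicamycin 10 µg/mL and vehicle-only wells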
UPR CHOP act: activators of apoptotic CHOP UPR arm, primary screen, cell-based, CHO-CHOP luciferase reporter, luminescence, uHTS | AID 449763, 2010 | UPR activation; percent of tunicamycin response over DMSO baseline | activation, % at 10 µM | hit rate 0.34% among 330,000;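 active = at 10 µM dose, activation of 40% or more, normalized to positive control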;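 note: 100% = tunicamycin at 10 µg/mL and 0% = DMSO alone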
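System: CHO CHOP reporter cells. Amount: 500 cells per well. Buffer or medium: F12 medium, 10% FBS. Compound dosing: one dose, 10 µM in 0.5% DMSO. Incubation: 6 h compound exposure at 37 °C after overnight seeding. Technique: Steady-Glo luciferase luminescence. Benchmarks: tunicamycin and DMSO controls.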
NR3A LBD binder: binders of NR3A ligand-binding domain, primary screen, biophysical, differential scanning fluorimetry, uHTS; Tm shift relative to glycine control, % at 25 µM; AID 1259313, 2017; hit rate 2.5% among 340,000; NR3A LBD differential scanning fluorimetry, Tm shift; 0% = protein alone, 100% = glycine-bound protein;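 active = melting temperature shift of at least 10% of the positive control shift, at one fixed dose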
aDG glyco act: activators of alpha-DG glycosylation, primary screen, uHTS, Pro5-aDG cells, AlphaScreen; alpha-DG glycosylation AlphaScreen (IIH6); 0% Pro5, 100% B10-LARGE cell signal; activation, % at 10 µM; hit rate 0.22% among 360,000; AID 624168, 2012;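 active = activation of at least 8% versus controls, or a plate z-score of at least 8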;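 note: Pro5 are CHO cells carrying HIG-tagged alpha-DG that lacks glycosylation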
Numbers without * were called inactive; / = no result shown. An excerpt weighted towards active compounds, which were near 5.6% of everything screened.

SMILES	CHOP inhibitor	MPTP block	UPR XBP1 act	UPR CHOP act	NR3A LBD binder	aDG glyco act
Cc1cccc(NC(=O)c2nc[nH]c2C(=O)N[C@@H](Cc2ccccc2)C(=O)OC(C)(C)C)c1	73.7*	0.5	28.2	0.0	-1.0	0.2
FC(F)Oc1ccc(NC(=S)NCCc2ccccn2)cc1	-18.9	0.1	3.4	0.8	-0.8	-0.3
CCC(=O)N(C)/C=C1\Sc2ccccc2C1=O	/	1.6	0.5	0.4	2.2	-0.1
CCN=C1SC(C(=O)Nc2ccc(Cl)c(Cl)c2)CC(=O)N1CC (centres undefined)	73.6*	0.4	-1.3	-1.4	-0.7	-0.1
CN(Cc1c(C(=O)N/N=C/c2ccccc2F)nnn1-c1nonc1N)c1ccccc1	/	-1.0	-3.3	-2.7	11.6*	0.0
CCCCCn1c(=O)c(-c2nc3ccccc3[nH]2)c(O)c2ccccc21	85.7*	0.8	-3.2	0.4	-0.2	1.0
CCOc1ccc(NC(=O)C2CC(=O)N(CC)C(=Nc3ccc4c(c3)OCO4)S2)cc1 (centres undefined)	71.6*	1.2	0.6	-1.1	-8.7	-0.2
COc1ccc(/C=C/C(=O)NC(=S)Nc2ccccc2C(=O)NC2CCCCC2)cc1	90.0*	1.2	2.3	0.1	28.4*	-0.4
COc1cc(S(=O)(=O)Nc2ccc(C)cc2)ccc1N=Cc1c(C)[nH]n(-c2ccccc2)c1=O	57.5	-2.0	8.6	7.6	26.1*	0.5
COc1ccc(N(C)C(=O)C2CCN(S(=O)(=O)c3cccc4nonc34)CC2)cc1	/	-2.2	1.1	0.0	-3.3	0.1
CC(C)N1CC2(CC(c3ccccc3F)=NO2)CN1C(=O)c1ccc(C(C)(C)C)cc1 (centres undefined)	/	1.6	/	/	/	0.3
O=[N+]([O-])c1cc([N+](=O)[O-])c2n[nH]c(-c3ccccc3)c2c1	71.8*	1.3	-3.4	0.8	-1.7	1.2
O=C(Nc1nccs1)c1ccc(NC(=O)c2ccco2)cc1	-1.3	-0.2	1.9	0.7	10.2*	-0.3
S=C(NCCCN1CCOCC1)N(Cc1ccccc1)Cc1ccccc1	/	0.0	-5.0	0.5	-1.1	0.1
O=C(COc1ccccc1Cl)NCCC1=CCCCC1	45.6	0.6	0.9	1.4	-0.2	0.0
CCCCOC1(c2ccccc2)OC(=O)c2ccccc21 (centres undefined)	81.3*	-0.1	-2.5	2.3	-0.5	-0.2
O=C(c1ccccc1)c1c2c(cc3sc4ccccc4[n+]13)-c1cccc3cccc-2c13	82.4*	45.4	/	/	-7.5	1.2
COc1ccc(OC)c(/C=N\NC(=O)c2cc3c(ccc4ccccc43)o2)c1	/	-0.3	0.3	1.4	22.5*	-0.3
O=C(N/N=C/c1cccnc1)c1ccccc1Cl	/	0.4	6.1	3.9	-0.2	0.0
O=C(N/N=C/c1cccnc1)c1ccc(Cl)c(Cl)c1	/	0.7	1.9	0.2	13.9*	-0.1
COc1ccc(NS(=O)(=O)c2ccc(C)c(NC(=O)CN3C(=O)NC4(CCCC4)C3=O)c2)cc1	/	0.0	-0.8	0.8	-1.6	-0.1
O=C(O)CCC(=O)N1N=C(c2c(-c3ccccc3)c3cc(Cl)ccc3[nH]c2=O)CC1c1cccs1 (centres undefined)	13.4	11.2	-0.3	2.2	-3.8	-0.1
O=C(N/N=C/c1ccccn1)c1cccc([N+](=O)[O-])c1	13.1	-0.5	1.5	3.3	-0.7	-0.3
N#CC1=C(N)Oc2n[nH]c(-c3cccs3)c2C1C1C=CCCC1 (centres undefined)	95.6*	3.2	-2.6	-1.2	-24.3	-0.1
COc1ccc(NC(=O)COc2ccc(C(=O)OCC(=O)N(C(C)C)C(C)C)cc2OC)cc1	-14.7	1.3	-0.2	-0.9	1.3	0.4
SMILES	CHOP inhibitor	MPTP block	UPR XBP1 act	UPR CHOP act	NR3A LBD binder	aDG glyco act
CCOc1cc(/C=N/Nc2cccc(C(=O)O)c2)ccc1OC(=O)c1ccccc1	92.1*	-0.4	-7.5	-8.2	-1.8	1.4
COc1ccc(CCC(=O)N2CCN(S(=O)(=O)c3cccs3)CC2)cc1	/	4.8	-0.1	0.4	1.8	0.0
O=[N+]([O-])c1cc(/C=N/NC(=S)Nc2ccccc2Cl)ccc1Cl	-92.7	18.9	1.0	7.5	18.3*	0.2
COc1ccc(NC(=O)N(C)C[C@@H]2OCc3cnnn3CCCC(=O)N([C@@H](C)CO)C[C@H]2C)c(OC)c1	/	-1.3	/	/	/	-0.4
NC(=O)CC(NC(=O)Cc1cccc2ccccc12)c1ccc(N2CCC(Cc3ccccc3)CC2)c([N+](=O)[O-])c1 (centres undefined)	/	0.7	-2.9	-2.2	-3.6	-0.2
CC1(C)CCC[C@@]2(C)CC=C(C(=O)O)[C@@H]3C[C@]312	/	-0.8	0.0	0.5	-1.8	0.1
COCCn1c(SCC(=O)N2CCCC2=O)nnc1-c1ccncc1	/	0.5	/	/	/	0.1
CC(C)(C)C(=O)/C=c1\[nH]c(=O)/c(=C\c2ccc(F)cc2)s1	81.3*	2.4	-1.8	2.6	1.7	0.5
O=C(CCCSc1nc2ccccc2[nH]1)N1CCN(c2ccc([N+](=O)[O-])cc2)CC1	73.1*	11.3	-2.1	2.8	-3.5	1.2
O=C(O)CCCN1C(=O)/C(=C/c2cn(-c3ccccc3)nc2-c2cccs2)SC1=S	85.2*	21.1	/	/	2.7	-0.3
COc1cccc2cc(C(=O)c3ccc([N+](=O)[O-])cc3)oc12	-4.1	0.2	1.1	3.5	-1.0	0.7
COc1ccc(CSc2ccc(S(=O)(=O)N3CCCC3)cn2)cc1F	/	-0.9	/	/	/	-0.2
Cc1cc(NC(=O)CC(C)(C)C)nc2c1c(=O)oc1ccccc12	74.1*	3.3	3.9	3.0	-11.1	0.1
CCCCN1C(=O)C(CC(=O)NCCCN(C)C)CC(C(=O)N(C(C)C)C(C)C)=C1C (centres undefined)	/	1.0	/	/	/	-0.3
COc1cccc(NC(=O)c2ccccc2-c2nc(-c3ccccc3)no2)c1	60.6	-0.1	1.0	1.5	-0.8	-0.2
O=C(NC1CCCC1)c1cc(-c2cccc(Cl)c2)on1	/	-0.4	1.0	7.8	-0.2	0.0
CCOc1ccc(NC(=O)CC2C(=O)N(c3ccc(OC)c(Cl)c3)C(=S)N2C2CC2)cc1 (centres undefined)	/	-0.8	0.4	-0.8	24.6*	-0.3
